Columns and labels:
[1] = Selectivity index, ratio of CC50 for HeLa cells to IC50 for HRV2; type: functional
In short: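 Computed as CC50 (HeLa, 72 h crystal violet viability) divided by IC50 (HRV-2 CPE inhibition in HeLa, 72 h), both in µg/mL.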

[2] = system: rhinovirus A2; test: Antiviral activity against HRV2 in HeLa cells by CPE assay; type: functional; set-up: unit not given here
In short: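 HRV-2 stock grown in HeLa cells. 1-day-old confluent HeLa monolayers were given compound in test medium (2% NCS) plus virus at MOI 0.01 after medium removal. CPE was scored 72 h post-infection by crystal violet uptake, with six uninfected and six infected untreated wells per plate and pleconaril as reference. IC50 was taken from mean dose-response curves of at least three separate experiments.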

[3] = system: HeLa; test: Cytotoxicity against human HeLa cells; type: cell-based; set-up: unit not given here
In short: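 2-day-old confluent HeLa monolayers were exposed to serial 2-fold compound dilutions for 72 h at 37 °C, 5% CO2. Cells were fixed and stained with crystal violet formalin, and the dye was extracted and read at 550/630 nm. Viability was expressed as percent of the mean of six mock-treated controls. CC50 is the concentration cutting viability by 50%.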

**Q.** Which results are given for `Cc1cc(CCCOc2c(C)cc(-c3ccc(-c4ccccc4)cc3)cc2C)on1`?
**A.** logSI [1]: 0; logIC50 [2]: 1.7; logCC50 [3]: 1.7

**Q.** For `Cc1cc(CCCOc2c(C)cc(-c3ccc(OC(F)(F)F)cc3)cc2C)on1`, which logSI [1] is on record?
**A.** 1

**Q.** And the logIC50 [2]?
**A.** 0.05

**Q.** What about the logCC50 [3] of the same molecule?
**A.** 1.03

**Q.** Which logSI [1] does the source give for `Cc1cc(CCCOc2c(C)cc(-c3ccccc3C)cc2C)on1` here?
**A.** 1.76

**Q.** And the logIC50 [2]?
**A.** -1.09

**Q.** What about the logCC50 [3] of the same molecule?
**A.** 0.66

**Q.** Which results are given for `Cc1cc(CCCOc2c(C)cc(-c3ccc(Br)cc3)cc2C)on1`?
**A.** logSI [1]: 0.85; logIC50 [2]: -0.15; logCC50 [3]: 0.68

**Q.** With `Cc1ccc(C)c(-c2cc(C)c(OCCCc3cc(C)no3)c(C)c2)c1` as the molecule, how does the logSI [1] read?
**A.** 0.6

**Q.** What about the logIC50 [2] of the same molecule?
**A.** 1.06

**Q.** What about the logCC50 [3] of the same molecule?
**A.** 1.7

**Q.** With `Cc1cc(CCCOc2c(C)cc(-c3ccc(C=O)cc3)cc2C)on1` as the molecule, how does the logSI [1] read?
**A.** 2.09

**Q.** And the logIC50 [2]?
**A.** -1.09

**Q.** And the logCC50 [3]?
**A.** 1

**Q.** What does the source list for `CC(=O)c1ccc(-c2cc(C)c(OCCCc3cc(C)no3)c(C)c2)cc1`?
**A.** logSI [1]: 2.33; logIC50 [2]: -0.63; logCC50 [3]: 1.7

**Q.** Which logSI [1] does the source give for `C=Cc1ccc(-c2cc(C)c(OCCCc3cc(C)no3)c(C)c2)cc1` here?
**A.** 3.2

**Q.** And the logIC50 [2]?
**A.** -0.9

**Q.** And the logCC50 [3]?
**A.** 2.3

**Q.** Which results are given for `Cc1cc(CCCOc2c(C)cc(-c3cc(F)c(F)c(F)c3)cc2C)on1`?
**A.** logSI [1]: 3.34; logIC50 [2]: -1.46; logCC50 [3]: 1.88

**Q.** For `Cc1cc(CCCOc2c(C)cc(-c3ccc(F)c(C)c3)cc2C)on1`, which logSI [1] is on record?
**A.** 3.1

**Q.** And the logIC50 [2]?
**A.** -1.82

**Q.** What about the logCC50 [3] of the same molecule?
**A.** 1.28

**Q.** For `Cc1cc(CCCOc2c(C)cc(-c3cc(C(F)(F)F)cc(C(F)(F)F)c3)cc2C)on1`, which logSI [1] is on record?
**A.** 0

**Q.** And the logIC50 [2]?
**A.** 1.7

**Q.** What about the logCC50 [3] of the same molecule?
**A.** 1.7

**Q.** What does the source list for `Cc1cc(CCCOc2c(C)cc(-c3cccc(F)c3)cc2C)on1`?
**A.** logSI [1]: 2.36; logIC50 [2]: -1.4; logCC50 [3]: 0.96

**Q.** Which logSI [1] does the source give for `Cc1cc(CCCOc2c(C)cc(-c3ccc(C(F)(F)F)cc3)cc2C)on1` here?
**A.** 2.05

**Q.** And the logIC50 [2]?
**A.** -0.97

**Q.** What about the logCC50 [3] of the same molecule?
**A.** 1.08

**Q.** For `Cc1cc(CCCOc2c(C)cc(-c3cccc([N+](=O)[O-])c3)cc2C)on1`, which logSI [1] is on record?
**A.** 2.25

**Q.** What about the logIC50 [2] of the same molecule?
**A.** -1.47

**Q.** What about the logCC50 [3] of the same molecule?
**A.** 0.79

**Q.** Which results are given for `Cc1cc(CCCOc2c(C)cc(-c3ccc(F)cc3F)cc2C)on1`?
**A.** logSI [1]: 3.2; logIC50 [2]: -2.3; logCC50 [3]: 0.9

**Q.** For `COc1cc(-c2cc(C)c(OCCCc3cc(C)no3)c(C)c2)cc(OC)c1OC`, which logSI [1] is on record?
**A.** 1.53

**Q.** What about the logIC50 [2] of the same molecule?
**A.** -0.54

**Q.** What about the logCC50 [3] of the same molecule?
**A.** 1

**Q.** For `Cc1cc(CCCOc2c(C)cc(-c3ccc(C)c(C)c3)cc2C)on1`, which logSI [1] is on record?
**A.** 1.97

**Q.** And the logIC50 [2]?
**A.** -1.31

**Q.** What about the logCC50 [3] of the same molecule?
**A.** 0.66

**Q.** What does the source list for `Cc1cc(CCCOc2c(C)cc(-c3cccc(C(F)(F)F)c3)cc2C)on1`?
**A.** logSI [1]: 2.32; logIC50 [2]: -1.24; logCC50 [3]: 1.08

**Q.** Which logSI [1] does the source give for `Cc1cc(CCCOc2c(C)cc(-c3cccc4ccccc34)cc2C)on1` here?
**A.** 1.16

**Q.** What about the logIC50 [2] of the same molecule?
**A.** -0.2

**Q.** And the logCC50 [3]?
**A.** 0.96

**Q.** What does the source list for `Cc1cc(CCCOc2c(C)cc(-c3ccc(F)cc3)cc2C)on1`?
**A.** logSI [1]: 3.74; logIC50 [2]: -2.05; logCC50 [3]: 1.7

**Q.** With `Cc1cc(CCCOc2c(C)cc(-c3noc(C(F)(F)F)n3)cc2C)on1` [PLECONARIL] as the molecule, how does the logSI [1] read?
**A.** 2.8

**Q.** And the logIC50 [2]?
**A.** -1.7

**Q.** And the logCC50 [3]?
**A.** 1.1

— ChEMBL document CHEMBL1148737, “Quantitative structure-activity relationship studies of [(biphenyloxy)propyl]isoxazole derivatives. Inhibitors of human rhinovirus 2 replication” (J Med Chem, 2007)
